According to the RNAGym collection of RNA variant scans (doi:10.1126/science.aae0568):
Fewer inactive variants are shown than the library holds.

B1: tRNA (parent)
chain: GUUCCGUUGGCGUAAUGGUAACGCGUCUCCCUCCUAAGGAGAAGACUGCGGGUUCGAGUCCCGUACGGAACG

Variants of: B1
Test: yeast fitness relative to wild type (ratio to wild type); higher = fitter; tRNA-Arg(CCU), competitive growth, 37 C, YPD
In short: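 The tRNA-Arg(CCU) gene variants were made by chemical synthesis with a 3% per-site mutation rate at 69 sites and inserted at the native genomic locus of Saccharomyces cerevisiae. After pooling, the strains were competed in YPD at 37°C for 24 hours in six parallel replicates. Gene amplicons from the start population and each end population were read by 100-nucleotide paired-end sequencing, and Darwinian fitness relative to wild type was taken from genotype frequency changes. Genotypes needed ≥ 100 starting reads, and estimates < 0.5 were set to 0.5.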

Variant | yeast fitness
GUUCCGUUGGCGUACUGGUAACGCGUCUCACUCAUAAGGAGCAGACUGCGGGUUCAUGUCCCGUACGGAACG [A15C C30A C34A A42C G56A A57U] | ≤ 0.5
GUUCCGUUGGCGUACUGGUAACGCGUCUCACUCCUAAGGAGAAGACUCCGGGUUCCAGUCCCGUACGGAACG [A15C C30A G48C G56C] | ≤ 0.5
GUUCCGUUGGCGUACUGGUAACGCGUCUCCAUCAUAAGGAGAAGACUGCGGGUUCGAGUCCCGUACCGAACG [A15C C31A C34A G67C] | ≤ 0.5
GUUCCGUUGGCGUACUGGUAACGCGUCUCCAUCCCAAGGAGAAGUCUGCGGGUUCGAGUCCCGUACGGAACG [A15C C31A U35C A45U] | ≤ 0.5
GUUCCGUUGGCGUACUGGUAACGCGUCUCCAUCCUAAGGAGAAGACUGCGGGUUCGAGCCCCAUACGGGACG [A15C C31A U59C G63A A69G] | ≤ 0.5
GUUCCGUUGGCGUACUGGUAACGCGUCUCCGUCCUAAGGAGAAGACUGCGGGUUCGAGUCCCGUACGGAACG [A15C C31G] | 0.632
GUUCCGUUGGCGUACUGGUAACGCGUCUCCGUCCUAAGGUGAAGACUGCGGGUUCGAGUCCCGUACGGAACG [A15C C31G A40U] | 0.624
GUUCCGUUGGCGUACUGGUAACGCGUCUCCUUCCUAAGGAGAAGACUGCGGGUUCGAGUCCGGGGCCGAACG [A15C C31U C62G U64G A65G G67C] | ≤ 0.5
GUUCCGUUGGCGUACUGGUAACGCGUCUCCCUUCUUAGGAGAAGACUGCGGGUUCGAGUCCCGUAUGGAACG [A15C C33U A36U C66U] | ≤ 0.5
GUUCCGUUGGCGUACUGGUAACGCGUCUCCCUUCUAAGGAGAAGACGGUGGCUUCGAGUCCCGUACGGAGCG [A15C C33U U47G C49U G52C A70G] | 0.585
GUUCCGUUGGCGUACUGGUAACGCGUCUCCCUCGUAUGGAGAAGAGUGCGGGUUCGAGUCCCGUACGGUACG [A15C C34G A37U C46G A69U] | ≤ 0.5
GUUCCGUUGGCGUACUGGUAACGCGUCUCCCUCGUAAGGAGAAGACUGCGGGUUCGAGUUCCGUACGGAACG [A15C C34G C60U] | ≤ 0.5
GUUCCGUUGGCGUACUGGUAACGCGUCUCCCUCCUAAGGAGAAGAUUGCGAGUUCGAGUCCCGUAAGGAACG [A15C C46U G51A C66A] | ≤ 0.5
GUUCCGUUGGCGUACUGGUAACGCGUCUCCCUCCUAAGGAGAAGACUGGGGGUUCGAGUCCUGUACGGAACG [A15C C49G C62U] | 0.636
GUUCCGUUGGCGUACUGGUAACGCGUCUCCCUCCUAAGGAGAAGACUGCGGGUUAGAGUCCCGUACGGAACG [A15C C55A] | 0.562
GUUCCGUUGGCGUACUAGUAACGCGUCUCCCUCCUAAGGAGAAGACUGCGGGUUCGCGUCCCGUACGGAACG [A15C G17A A57C] | 0.527
GUUCCGUUGGCGUACUAAUAACGCGUCUCCCUCCUCAGGAGAAGACUGCGGGUUCGAGUCCCGUACGGAACG [A15C G17A G18A A36C] | ≤ 0.5
GUUCCGUUGGCGUACUAGUAACGCGUCUCCCUCCUAACGAGAAGACUGCGGGUUCGAGUCCUGUACGGAACG [A15C G17A G38C C62U] | ≤ 0.5
GUUCCGUUGGCGUACUAGUAACGCGUCUCCCUCCUAAGGAGAAGACUGCGGGUCGGAGUCCCGUACGGAACG [A15C G17A U54C C55G] | ≤ 0.5

Variant | yeast fitness
GUUCCGUUGGCGUACUCGUAACGCGUCUCCCUCCUAAGGAGAAGACUGCGGGUUCGAGUCCCGUACGGAACG [A15C G17C] | 0.62
GUUCCGUUGGCGUACUCGUAACGCGUCUCCGUCCUAAGGAGAAGACUGCCGGUUCGAGUCCGGUACGGACCG [A15C G17C C31G G50C C62G A70C] | ≤ 0.5
GUUCCGUUGGCGUACUGAUAACGGGUCUCCCUCCUAAGGAGAAGACUGCGGGUUAGAGUCCCGUACGGAACG [A15C G18A C24G C55A] | ≤ 0.5
GUUCCGUUGGCGUACUGAGAACGCGUCUCCCUCCUAAGGAGAAGACUGCGGGUUCGACUCCCGUACGGAACG [A15C G18A U19G G58C] | ≤ 0.5
GUUCCGUUGGCGUACUGGUAACACGUCUCCCUCCUAAGGAGCAGACUACCGGUUCGAGUCCCGUACGGAACG [A15C G23A A42C G48A G50C] | ≤ 0.5
GUUCCGUUGGCGUACUGGUAACCCGUCUCCCUCCUAAGGAGAAGACUGCGGGUUCGAGUUCCGUACGGAACG [A15C G23C C60U] | ≤ 0.5
GUUCCGUUGGCGUACUGGUAACCCGUCUCCCUCCUAAGGAGAAGACUGCGGGUUCGAGUUCCGUACGGGACG [A15C G23C C60U A69G] | ≤ 0.5
GUUCCGUUGGCGUACUGGUAACGCAUCUCCCUCCUAAGGAGAAGACUGCGGGUUCGAGUCCCGUCCGGAACG [A15C G25A A65C] | 0.711
GUUCCGUUGGCGUACUGGUAACGCAUCACCCUCCUAAGGAGAAGACUGCGGGUUCGAGUCCCGUACGGAACG [A15C G25A U28A] | ≤ 0.5
GUUCCGUUGGCGUACUGGUAACGCCUCUUCCUCCCAAGGAGAUGACUGCGGGUUCGAGUCCCGUACGGUACG [A15C G25C C29U U35C A43U A69U] | ≤ 0.5
GUUCCGUUGGCGUACUGGUAACGCCUCUUCCUCCCAAGGAGAUGACUGCGGGUUCGAGUCCCGUACCGAACG [A15C G25C C29U U35C A43U G67C] | ≤ 0.5
GUUCCGUUGGCGUACUGGUAACGCGUCUCCCUCCUAAAGAGAAGACUGAGGGUUCGAGUCCCGUACGGAACG [A15C G38A C49A] | ≤ 0.5
GUUCCGUUGGCGUACUGGUAACGCGUCUCCCUCCUAAGAAGAAGACUGCGGGUUCGGGUCCCGUAUGGAACG [A15C G39A A57G C66U] | ≤ 0.5
GUUCCGUUGGCGUACUGGUAACGCGUCUCCCUCCUAAGAAGAAGACUGCGGGUUCGAGUCCCGUGCGGAACG [A15C G39A A65G] | 0.517
GUUCCGUUGGCGUACUGGUAACGCGUCUCCCUCCUAAGAAGAAGACUGCGGGUUCGAGUCCCGUACAGAACG [A15C G39A G67A] | ≤ 0.5
GUUCCGUUGGCGUACUGGUAACGCGUCUCCCUCCUAAGAAGAAGACUGCGGGUUCGAGUCCCGCGCGGAACG [A15C G39A U64C A65G] | ≤ 0.5
GUUCCGUUGGCGUACUGGUAACGCGUCUCCCUCCUAAGGAGAAAACUGCGGGCUCGAGUCCCGCACGGAACG [A15C G44A U53C U64C] | ≤ 0.5
GUUCCGUUGGCGUACUGGUAACGCGUCUCCCUCCUAAGGAGAAGACUACGGGUUCGAGUCCCGGACGGAACG [A15C G48A U64G] | 0.593
GUUCCGUUGGCGUACUGGUAACGCGUCUCCCUCCUAAGGAGAAGACUGCAGGUUUGAGUCGCGUACGGAACG [A15C G50A C55U C61G] | 0.804
